Measurements: ChEMBL document CHEMBL4689842, “EUbOPEN Chemogenomics Library wave 1” (2021)

Tested on: U2OS
Assay: Multiplex assay against U2OS
Type: toxicity, cell-based
Conditions: human
How it was run: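 Phenotypes for tubulin, mitochondrial mass and membrane permeability are expressed as per cents of healthy-nucleus cells. Cells were stained live at seeding with Hoechst33342, BioTracker Green Microtubule Cytoskeleton Dye, MitoTracker Red and Annexin V Alexa Fluor 680, then imaged after compound addition on a CQ1 microscope at 37°C and 5% CO2. Machine-learning gating in CellPathfinder separated Hoechst high-intensity objects from normal cells, divided normal cells by nuclear state (healthy, pyknosed, fragmented) and divided pyknosed cells into mitotic or apoptotic.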

[1] = 12 h, 1 µM, compound concentration 1 uM, replicate 1
[2] = 12 h, 1 µM, compound concentration 1 uM, replicate 2
[3] = 12 h, 10 µM, compound concentration 10 uM, replicate 1
[4] = 12 h, 10 µM, compound concentration 10 uM, replicate 2
[5] = 24 h, 1 µM, compound concentration 1 uM, replicate 1
[6] = 24 h, 1 µM, compound concentration 1 uM, replicate 2
[7] = 24 h, 10 µM, compound concentration 10 uM, replicate 1
[8] = 24 h, 10 µM, compound concentration 10 uM, replicate 2
[9] = 48 h, 1 µM, compound concentration 1 uM, replicate 1
[10] = 48 h, 1 µM, compound concentration 1 uM, replicate 2
[11] = 48 h, 10 µM, compound concentration 10 uM, replicate 1
[12] = 48 h, 10 µM, compound concentration 10 uM, replicate 2

Question: What does the source list for `Cc1c(-c2ccc(O)cc2)n(Cc2ccc(OCCN3CCCCCC3)cc2)c2ccc(O)cc12` [BAZEDOXIFENE]?
Answer: Population Apoptotic (%) [1]: 58%; Population Fragmented Nuclei (%) [1]: 22%; Population Healthy Nuclei (%) [1]: 67%; Population Hoechst High Intensity Objects (%) [1]: 15%; Population Membrane Permeable-Phenotype (%) [1]: 3%; Population Mitochondria Different-Phenotype (%) [1]: 13%; Population Mitotic Cells (%) [1]: 41%; Population Normal (%) [1]: 84%; Population Pyknosed Nuclei (%) [1]: 9%; Population Tubulin-Different-Phenotype (%) [1]: 20%; Total Cell Count [1]: 144; Population Apoptotic (%) [2]: 0%; Population Fragmented Nuclei (%) [2]: 13%; Population Healthy Nuclei (%) [2]: 81%; Population Hoechst High Intensity Objects (%) [2]: 10%; Population Membrane Permeable-Phenotype (%) [2]: 5%; Population Mitochondria Different-Phenotype (%) [2]: 20%; Population Mitotic Cells (%) [2]: 100%; Population Normal (%) [2]: 89%; Population Pyknosed Nuclei (%) [2]: 4%; Population Tubulin-Different-Phenotype (%) [2]: 17%; Total Cell Count [2]: 48; Population Apoptotic (%) [3]: 41%; Population Fragmented Nuclei (%) [3]: 24%; Population Healthy Nuclei (%) [3]: 43%; Population Hoechst High Intensity Objects (%) [3]: 4%; Population Membrane Permeable-Phenotype (%) [3]: 23%; Population Mitochondria Different-Phenotype (%) [3]: 97%; Population Mitotic Cells (%) [3]: 58%; Population Normal (%) [3]: 95%; Population Pyknosed Nuclei (%) [3]: 32%; Population Tubulin-Different-Phenotype (%) [3]: 98%; Total Cell Count [3]: 190; Population Apoptotic (%) [4]: 60%; Population Fragmented Nuclei (%) [4]: 7%; Population Healthy Nuclei (%) [4]: 56%; Population Hoechst High Intensity Objects (%) [4]: 2%; Population Membrane Permeable-Phenotype (%) [4]: 26%; Population Mitochondria Different-Phenotype (%) [4]: 100%; Population Mitotic Cells (%) [4]: 40%; Population Normal (%) [4]: 97%; Population Pyknosed Nuclei (%) [4]: 36%; Population Tubulin-Different-Phenotype (%) [4]: 100%; Total Cell Count [4]: 42; Population Apoptotic (%) [5]: 24%; Population Fragmented Nuclei (%) [5]: 15%; Population Healthy Nuclei (%) [5]: 66%; Population Hoechst High Intensity Objects (%) [5]: 11%; Population Membrane Permeable-Phenotype (%) [5]: 3%; Population Mitochondria Different-Phenotype (%) [5]: 9%; Population Mitotic Cells (%) [5]: 76%; Population Normal (%) [5]: 88%; Population Pyknosed Nuclei (%) [5]: 17%; Population Tubulin-Different-Phenotype (%) [5]: 11%; Total Cell Count [5]: 157; Population Apoptotic (%) [6]: 11%; Population Fragmented Nuclei (%) [6]: 8%; Population Healthy Nuclei (%) [6]: 75%; Population Hoechst High Intensity Objects (%) [6]: 3%; Population Membrane Permeable-Phenotype (%) [6]: 2%; Population Mitochondria Different-Phenotype (%) [6]: 6%; Population Mitotic Cells (%) [6]: 88%; Population Normal (%) [6]: 96%; Population Pyknosed Nuclei (%) [6]: 15%; Population Tubulin-Different-Phenotype (%) [6]: 15%; Total Cell Count [6]: 60; Population Apoptotic (%) [7]: 73%; Population Fragmented Nuclei (%) [7]: 32%; Population Healthy Nuclei (%) [7]: 26%; Population Hoechst High Intensity Objects (%) [7]: 4%; Population Membrane Permeable-Phenotype (%) [7]: 50%; Population Mitochondria Different-Phenotype (%) [7]: 100%; Population Mitotic Cells (%) [7]: 26%; Population Normal (%) [7]: 95%; Population Pyknosed Nuclei (%) [7]: 40%; Population Tubulin-Different-Phenotype (%) [7]: 98%; Total Cell Count [7]: 213; Population Apoptotic (%) [8]: 68%; Population Fragmented Nuclei (%) [8]: 22%; Population Healthy Nuclei (%) [8]: 30%; Population Hoechst High Intensity Objects (%) [8]: 20%; Population Membrane Permeable-Phenotype (%) [8]: 75%; Population Mitotic Cells (%) [8]: 31%; Population Normal (%) [8]: 80%; Population Pyknosed Nuclei (%) [8]: 47%; Population Tubulin-Different-Phenotype (%) [8]: 100%; Total Cell Count [8]: 50; Population Apoptotic (%) [9]: 53%; Population Fragmented Nuclei (%) [9]: 11%; Population Healthy Nuclei (%) [9]: 80%; Population Hoechst High Intensity Objects (%) [9]: 7%; Population Membrane Permeable-Phenotype (%) [9]: 2%; Population Mitochondria Different-Phenotype (%) [9]: 13%; Population Mitotic Cells (%) [9]: 46%; Population Normal (%) [9]: 92%; Population Pyknosed Nuclei (%) [9]: 8%; Population Tubulin-Different-Phenotype (%) [9]: 8%; Total Cell Count [9]: 197; Population Apoptotic (%) [10]: 36%; Population Fragmented Nuclei (%) [10]: 14%; Population Healthy Nuclei (%) [10]: 75%; Population Hoechst High Intensity Objects (%) [10]: 3%; Population Membrane Permeable-Phenotype (%) [10]: 8%; Population Mitochondria Different-Phenotype (%) [10]: 16%; Population Mitotic Cells (%) [10]: 63%; Population Normal (%) [10]: 96%; Population Pyknosed Nuclei (%) [10]: 11%; Population Tubulin-Different-Phenotype (%) [10]: 22%; Total Cell Count [10]: 104; Population Apoptotic (%) [11]: 95%; Population Fragmented Nuclei (%) [11]: 39%; Population Healthy Nuclei (%) [11]: 5%; Population Hoechst High Intensity Objects (%) [11]: 9%; Population Membrane Permeable-Phenotype (%) [11]: 77%; Population Mitotic Cells (%) [11]: 4%; Population Normal (%) [11]: 90%; Population Pyknosed Nuclei (%) [11]: 55%; Population Tubulin-Different-Phenotype (%) [11]: 88%; Total Cell Count [11]: 177; Population Apoptotic (%) [12]: 100%; Population Fragmented Nuclei (%) [12]: 13%; Population Healthy Nuclei (%) [12]: 48%; Population Hoechst High Intensity Objects (%) [12]: 32%; Population Membrane Permeable-Phenotype (%) [12]: 92%; Population Mitochondria Different-Phenotype (%) [12]: 100%; Population Mitotic Cells (%) [12]: 0%; Population Normal (%) [12]: 67%; Population Pyknosed Nuclei (%) [12]: 37%; Population Tubulin-Different-Phenotype (%) [12]: 100%; Total Cell Count [12]: 43

Question: Which results are given for `CC(C)(O)CNc1ncc(-c2ccnc(Nc3ccnc(Cl)c3)n2)c(CC2CC2)n1`?
Answer: Population Apoptotic (%) [1]: 44%; Population Fragmented Nuclei (%) [1]: 9%; Population Healthy Nuclei (%) [1]: 71%; Population Hoechst High Intensity Objects (%) [1]: 3%; Population Membrane Permeable-Phenotype (%) [1]: 8%; Population Mitochondria Different-Phenotype (%) [1]: 24%; Population Mitotic Cells (%) [1]: 55%; Population Normal (%) [1]: 96%; Population Pyknosed Nuclei (%) [1]: 18%; Population Tubulin-Different-Phenotype (%) [1]: 19%; Total Cell Count [1]: 182; Population Apoptotic (%) [2]: 9%; Population Healthy Nuclei (%) [2]: 78%; Population Hoechst High Intensity Objects (%) [2]: 5%; Population Membrane Permeable-Phenotype (%) [2]: 5%; Population Mitochondria Different-Phenotype (%) [2]: 17%; Population Mitotic Cells (%) [2]: 90%; Population Normal (%) [2]: 94%; Population Pyknosed Nuclei (%) [2]: 12%; Population Tubulin-Different-Phenotype (%) [2]: 14%; Total Cell Count [2]: 97; Population Apoptotic (%) [3]: 50%; Population Fragmented Nuclei (%) [3]: 18%; Population Healthy Nuclei (%) [3]: 42%; Population Hoechst High Intensity Objects (%) [3]: 14%; Population Membrane Permeable-Phenotype (%) [3]: 24%; Population Mitochondria Different-Phenotype (%) [3]: 90%; Population Mitotic Cells (%) [3]: 50%; Population Normal (%) [3]: 85%; Population Pyknosed Nuclei (%) [3]: 38%; Population Tubulin-Different-Phenotype (%) [3]: 100%; Total Cell Count [3]: 202; Population Apoptotic (%) [4]: 15%; Population Fragmented Nuclei (%) [4]: 10%; Population Healthy Nuclei (%) [4]: 64%; Population Hoechst High Intensity Objects (%) [4]: 7%; Population Membrane Permeable-Phenotype (%) [4]: 28%; Population Mitochondria Different-Phenotype (%) [4]: 96%; Population Mitotic Cells (%) [4]: 84%; Population Normal (%) [4]: 92%; Population Pyknosed Nuclei (%) [4]: 26%; Total Cell Count [4]: 93; Population Apoptotic (%) [5]: 35%; Population Fragmented Nuclei (%) [5]: 6%; Population Healthy Nuclei (%) [5]: 75%; Population Hoechst High Intensity Objects (%) [5]: 3%; Population Membrane Permeable-Phenotype (%) [5]: 5%; Population Mitochondria Different-Phenotype (%) [5]: 22%; Population Mitotic Cells (%) [5]: 64%; Population Normal (%) [5]: 96%; Population Pyknosed Nuclei (%) [5]: 18%; Population Tubulin-Different-Phenotype (%) [5]: 10%; Total Cell Count [5]: 196; Population Apoptotic (%) [6]: 20%; Population Fragmented Nuclei (%) [6]: 11%; Population Healthy Nuclei (%) [6]: 74%; Population Hoechst High Intensity Objects (%) [6]: 4%; Population Membrane Permeable-Phenotype (%) [6]: 10%; Population Mitochondria Different-Phenotype (%) [6]: 20%; Population Mitotic Cells (%) [6]: 80%; Population Normal (%) [6]: 95%; Population Pyknosed Nuclei (%) [6]: 15%; Population Tubulin-Different-Phenotype (%) [6]: 16%; Total Cell Count [6]: 136; Population Apoptotic (%) [7]: 52%; Population Fragmented Nuclei (%) [7]: 26%; Population Healthy Nuclei (%) [7]: 22%; Population Hoechst High Intensity Objects (%) [7]: 12%; Population Membrane Permeable-Phenotype (%) [7]: 47%; Population Mitochondria Different-Phenotype (%) [7]: 100%; Population Mitotic Cells (%) [7]: 47%; Population Normal (%) [7]: 87%; Population Pyknosed Nuclei (%) [7]: 51%; Population Tubulin-Different-Phenotype (%) [7]: 100%; Total Cell Count [7]: 240; Population Apoptotic (%) [8]: 47%; Population Fragmented Nuclei (%) [8]: 14%; Population Healthy Nuclei (%) [8]: 40%; Population Hoechst High Intensity Objects (%) [8]: 14%; Population Mitochondria Different-Phenotype (%) [8]: 89%; Population Mitotic Cells (%) [8]: 52%; Population Normal (%) [8]: 85%; Population Pyknosed Nuclei (%) [8]: 44%; Total Cell Count [8]: 105; Population Apoptotic (%) [9]: 45%; Population Fragmented Nuclei (%) [9]: 6%; Population Hoechst High Intensity Objects (%) [9]: 2%; Population Membrane Permeable-Phenotype (%) [9]: 9%; Population Mitochondria Different-Phenotype (%) [9]: 10%; Population Mitotic Cells (%) [9]: 54%; Population Normal (%) [9]: 97%; Population Pyknosed Nuclei (%) [9]: 17%; Population Tubulin-Different-Phenotype (%) [9]: 7%; Total Cell Count [9]: 130; Population Apoptotic (%) [10]: 50%; Population Fragmented Nuclei (%) [10]: 13%; Population Healthy Nuclei (%) [10]: 76%; Population Hoechst High Intensity Objects (%) [10]: 3%; Population Membrane Permeable-Phenotype (%) [10]: 17%; Population Mitochondria Different-Phenotype (%) [10]: 24%; Population Mitotic Cells (%) [10]: 50%; Population Normal (%) [10]: 96%; Population Pyknosed Nuclei (%) [10]: 10%; Population Tubulin-Different-Phenotype (%) [10]: 22%; Total Cell Count [10]: 90; Population Apoptotic (%) [11]: 82%; Population Fragmented Nuclei (%) [11]: 35%; Population Healthy Nuclei (%) [11]: 12%; Population Hoechst High Intensity Objects (%) [11]: 15%; Population Membrane Permeable-Phenotype (%) [11]: 50%; Population Mitochondria Different-Phenotype (%) [11]: 90%; Population Mitotic Cells (%) [11]: 17%; Population Normal (%) [11]: 84%; Population Pyknosed Nuclei (%) [11]: 51%; Population Tubulin-Different-Phenotype (%) [11]: 100%; Total Cell Count [11]: 308; Population Apoptotic (%) [12]: 61%; Population Fragmented Nuclei (%) [12]: 19%; Population Healthy Nuclei (%) [12]: 23%; Population Hoechst High Intensity Objects (%) [12]: 17%; Population Membrane Permeable-Phenotype (%) [12]: 100%; Population Mitochondria Different-Phenotype (%) [12]: 100%; Population Mitotic Cells (%) [12]: 38%; Population Normal (%) [12]: 82%; Population Pyknosed Nuclei (%) [12]: 56%; Total Cell Count [12]: 141
